Measured values taken from ChEMBL document CHEMBL1212917, “Substituted E-3-(3-indolylmethylene)-1,3-dihydroindol-2-ones with antitumor activity. In depth study of the effect on growth of breast cancer cells” (2010).
Active and inactive are the calls of the source. The calls are words filed in the database; no cut-off is given here.

Key:
[1] = Growth inhibition of human leukemia cells after 48 hrs; format: functional; details: Leukemia cell
NSCLC = assay: Growth inhibition of human NSCLC cells after 48 hrs; format: functional
[2] = Growth inhibition of human colon cancer cells after 48 hrs; format: functional; details: Cancer cell lines
[3] = Growth inhibition of human CNS cancer cells after 48 hrs; format: functional; details: Cancer cell lines
[4] = Growth inhibition of human melanoma cells after 48 hrs; format: functional; details: Melanoma cell
[5] = Growth inhibition of human Ovarian cancer cells after 48 hrs; format: functional; details: Cancer cell lines
[6] = Growth inhibition of human renal cancer cells after 48 hrs; format: functional; details: Cancer cell lines
[7] = Growth inhibition of human prostate cancer cells after 48 hrs; format: functional; details: Cancer cell lines
[8] = Growth inhibition of human breast cancer cells after 48 hrs; format: functional; details: Cancer cell lines
MCF7 [9] = assay: Antiproliferative activity against human MCF7 cells assessed as increase in tumor suppressor p53 expression at 5 uM after 20 hrs by Western blotting; format: functional
Procedure, shortened: (§1)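 MCF-7 cells in RPMI 1640 with 10% FBS and 2 mM L-glutamine at 37°C, 5% CO2, plated at 2×10^4 cells/cm2. Compound added 24 h later to 5 μM (DMSO vehicle in controls) for 20 h. Lysed in HEPES pH 7.5 buffer with DTT, EDTA, CHAPS, Triton X-100 and protease inhibitors, then freeze-thawed twice. SDS-PAGE at 80 μg protein/lane and immunoblotting for total and phospho ERK1/2 and Akt, p53 and p21, with β-actin. Densitometry used for quantitation.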

[10] = molecular target: RAC-alpha serine/threonine-protein kinase (Homo sapiens) (UniProt P31749); assay: Inhibition of AKT phosphorylation in human MCF7 cells assessed as p-AKT level at 5 uM after 20 hrs by Western blotting; format: cell-based; procedure, shortened: as §1
Sequence of RAC-alpha serine/threonine-protein kinase (Homo sapiens) (P31749 whole entry): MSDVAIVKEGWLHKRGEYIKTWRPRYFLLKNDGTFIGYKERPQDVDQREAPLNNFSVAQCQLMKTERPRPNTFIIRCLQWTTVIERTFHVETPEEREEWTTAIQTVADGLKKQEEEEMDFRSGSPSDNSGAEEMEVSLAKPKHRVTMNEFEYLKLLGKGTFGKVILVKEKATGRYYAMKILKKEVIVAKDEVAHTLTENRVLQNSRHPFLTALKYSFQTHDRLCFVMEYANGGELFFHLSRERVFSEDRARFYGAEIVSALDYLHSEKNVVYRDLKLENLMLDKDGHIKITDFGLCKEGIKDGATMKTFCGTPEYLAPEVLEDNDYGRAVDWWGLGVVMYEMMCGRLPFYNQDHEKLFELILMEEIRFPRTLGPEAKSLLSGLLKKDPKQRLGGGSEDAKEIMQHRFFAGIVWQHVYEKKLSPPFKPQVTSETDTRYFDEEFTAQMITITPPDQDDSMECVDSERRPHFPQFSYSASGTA

MCF7 [11] = assay: Antiproliferative activity against human MCF7 cells assessed as increase in tumor suppressor p21 expression at 5 uM after 20 hrs by Western blotting; format: functional; details: in the assay text read “24 hrs” for “20 hrs”
MCF7 [12] = assay: Induction of apoptosis in human MCF7 cells assessed as Bax accumulation by immunofluorescence microscopy; format: functional, cell-based
Procedure, shortened: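 MCF-7 cells seeded on glass coverslips at 1×10^4 cells/cm2 and treated with 5 μM for 24 h. Fixed in 3% paraformaldehyde, washed in glycine and permeabilized in ice-cold 70% ethanol. Stained with mouse anti-Bax for 1 h at room temperature, then FITC anti-mouse IgG, with propidium iodide as nuclear counterstain. Imaged by confocal microscopy with excitation at 488 and 568 nm. Three experiments.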

MCF7 [13] = assay: Cell cycle arrest in human MCF7 cells assessed as accumulation at G2/M phase at 200 nM after 24 to 48 hrs; format: functional, cell-based
Procedure, shortened: (§2)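 MCF-7 cells plated at 2×10^4 cells/cm2 and exposed to 200 nM compound for 24 and 48 h; DMSO-treated controls. Cells detached with trypsin/EDTA and washed in PBS. Stained 30 min at room temperature in the dark with 50 μg/mL propidium iodide, 10 μg/mL RNase, 0.01% NP-40 and 0.1% sodium citrate. DNA content read by flow cytometry. Means ± s.e.m. of three determinations.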

MCF7 [14] = assay: Cell cycle arrest in human MCF7 cells assessed as accumulation at subG1 phase at 200 nM after 24 to 48 hrs; format: functional, cell-based; procedure, shortened: as §2
MCF7 [15] = assay: Growth inhibition of human MCF7 cells at 200 nM after 48 hrs by trypan blue exclusion cell counting
[16] = read-out: LC50 (the source's name)

SMILES: COc1cc2c(/C=C3/C(=O)Nc4cc(Cl)ccc43)c(Cl)n(C)c2cc1C
- GI50 [1]: 0.02 µM
- CC50 [1, 16]: 39.8 µM
- GI50 (NSCLC): 0.07 µM
- LC50 (NSCLC): 93.3 µM
- GI50 [2]: 0.02 µM
- CC50 [2, 16]: 25.1 µM
- GI50 [3]: 0.02 µM
- CC50 [3, 16]: 23.4 µM
- GI50 [4]: 0.02 µM
- CC50 [4, 16]: 50.1 µM
- GI50 [5]: 0.03 µM
- CC50 [5, 16]: 52.5 µM
- GI50 [6]: 0.04 µM
- CC50 [6, 16]: 70.8 µM
- GI50 [7]: 0.02 µM
- TGI [7]: 3.02 µM
- CC50 [7, 16]: 21.4 µM
- GI50 [8]: 0.05 µM
- CC50 [8, 16]: 72.4 µM
- Activity (MCF7 [9]): Active
- fold change (FC) (MCF7 [9]; in the assay text read “after 24 hrs” for “after 20 hrs”): 3
- Activity [10]: Active
- Activity (MCF7 [11]): 90%
- Activity (MCF7 [12]): Active
- Activity (MCF7 [13]): Active
- Activity (MCF7 [14]): Active
- Activity (MCF7 [15]): Active
